Data on 20 compounds can be found in ChEMBL document CHEMBL1154112, “Parallel synthesis of potent dopaminergic N-phenyltriazole carboxamides applying a novel click chemistry based phenol linker” (Bioorg Med Chem, 2009).

The source made the active and inactive calls. The calls are words filed in the database; no cut-off is given here.

In test [1] the target is T1, D(3) dopamine receptor (Homo sapiens, UniProt P35462). The test can be described thus: Displacement of [3H]spiperone from human cloned dopamine D3 expressed in CHO cells. It counts as cell-based. The arrangement: concentration or dose not given beside the values. The method, boiled down: (§1)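 Competition binding used membranes from CHO cells expressing human D2long, D2short, D3 or D4.4, with 0.5 nM final [3H]spiperone. Screening was run at 100 nM and 1 nM test compound in triplicate. Ki values come from nonlinear regression, as means of 2–4 experiments each run in triplicate.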
T1 sequence (P35462 whole entry): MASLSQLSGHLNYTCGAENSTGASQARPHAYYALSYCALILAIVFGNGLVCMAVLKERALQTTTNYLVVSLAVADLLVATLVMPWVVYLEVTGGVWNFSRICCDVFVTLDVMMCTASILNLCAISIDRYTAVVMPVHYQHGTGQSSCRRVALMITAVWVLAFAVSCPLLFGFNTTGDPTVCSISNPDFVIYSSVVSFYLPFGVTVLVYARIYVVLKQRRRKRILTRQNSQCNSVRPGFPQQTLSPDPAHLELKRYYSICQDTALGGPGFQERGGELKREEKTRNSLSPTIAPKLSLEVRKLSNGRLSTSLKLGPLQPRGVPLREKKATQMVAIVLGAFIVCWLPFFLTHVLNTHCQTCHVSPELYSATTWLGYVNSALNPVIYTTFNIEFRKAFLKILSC

In test [2] the target is D(1A) dopamine receptor (Sus scrofa) (UniProt P50130). In words: Displacement of [3H]SCH23390 from pig dopamine D1 receptor. The method, boiled down: (§2)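 Porcine striatal membranes were incubated with 0.3 nM [3H]SCH 23390 (Kd 0.95 nM). Protein was measured by Lowry against a BSA standard. Test compounds were screened at 100 nM and 1 nM in triplicate. Ki values were derived by nonlinear regression of competition curves, as means of 2–4 experiments each run in triplicate.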
Chain of D(1A) dopamine receptor (Sus scrofa) (P50130 whole entry): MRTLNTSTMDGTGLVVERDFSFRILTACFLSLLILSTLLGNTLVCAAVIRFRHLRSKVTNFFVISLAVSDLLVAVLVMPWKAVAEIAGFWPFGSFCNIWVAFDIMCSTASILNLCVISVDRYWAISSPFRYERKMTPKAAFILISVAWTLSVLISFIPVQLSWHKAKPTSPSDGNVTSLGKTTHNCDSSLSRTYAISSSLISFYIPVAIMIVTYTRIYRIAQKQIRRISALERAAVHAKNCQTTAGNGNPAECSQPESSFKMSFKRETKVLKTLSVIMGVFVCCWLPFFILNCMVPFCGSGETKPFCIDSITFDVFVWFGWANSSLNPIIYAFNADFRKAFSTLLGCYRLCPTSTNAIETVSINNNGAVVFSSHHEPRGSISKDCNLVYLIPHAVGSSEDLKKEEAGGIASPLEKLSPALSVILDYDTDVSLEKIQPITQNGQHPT
(Displacement assays read how much labelled ligand stays bound in the presence of the test substance.)

For another test, the species on record is Sus scrofa. In words: Displacement of [3H]prazosin from pig alpha-1 adrenergic receptor. Set-up: concentration or dose not given beside the values. The method, boiled down: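 Porcine cortical membranes at 55 µg protein per tube, [3H]prazosin as radioligand (Kd 0.06 nM). Ki obtained by non-linear regression of competition curves, means of 2–4 experiments each run in triplicate; screening run at 10 µM, 100 nM and 1 nM test compound in triplicate.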

A short description of test [3]: Binding affinity to pig alpha-1 adrenergic receptor. The arrangement: species or system Sus scrofa. Summed up:
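Alpha1 binding used porcine cortical membranes with [3H]prazosin (KD 0.06 nM). Protein was measured by Lowry against a BSA standard. Ki came from nonlinear regression of competition curves, as the mean of 2–4 experiments each run in triplicate.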

For test [4], the target named is T1, D(3) dopamine receptor. In words: Binding affinity to human cloned dopamine D3 expressed in CHO cells. The test is classed as cell-based.
The target in test [5] is T2, D(2) dopamine receptor (Homo sapiens, UniProt P14416). In words: Binding affinity to human cloned dopamine D2-short expressed in CHO cells. The test is classed as cell-based. Summed up: as §1
T2 sequence (P14416 whole entry): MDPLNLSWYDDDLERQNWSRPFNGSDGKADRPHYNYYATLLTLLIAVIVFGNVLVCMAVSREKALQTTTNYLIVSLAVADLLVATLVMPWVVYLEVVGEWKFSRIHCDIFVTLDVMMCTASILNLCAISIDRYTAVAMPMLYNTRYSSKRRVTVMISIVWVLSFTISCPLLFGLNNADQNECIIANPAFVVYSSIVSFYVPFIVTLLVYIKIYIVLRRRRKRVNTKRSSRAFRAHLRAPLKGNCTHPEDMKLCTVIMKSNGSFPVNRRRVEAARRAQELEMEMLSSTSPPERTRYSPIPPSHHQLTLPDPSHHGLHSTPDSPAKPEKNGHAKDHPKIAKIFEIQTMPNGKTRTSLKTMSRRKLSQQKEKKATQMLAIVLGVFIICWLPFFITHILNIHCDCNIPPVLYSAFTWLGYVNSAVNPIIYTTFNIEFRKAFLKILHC
The target in test [6] is T2, D(2) dopamine receptor. In words: Binding affinity to human cloned dopamine D2-long expressed in CHO cells. The test is classed as cell-based. The method, boiled down:
as §1

The target of another test is T3, D(4) dopamine receptor (Homo sapiens, UniProt P21917).
T3 sequence (P21917 whole entry): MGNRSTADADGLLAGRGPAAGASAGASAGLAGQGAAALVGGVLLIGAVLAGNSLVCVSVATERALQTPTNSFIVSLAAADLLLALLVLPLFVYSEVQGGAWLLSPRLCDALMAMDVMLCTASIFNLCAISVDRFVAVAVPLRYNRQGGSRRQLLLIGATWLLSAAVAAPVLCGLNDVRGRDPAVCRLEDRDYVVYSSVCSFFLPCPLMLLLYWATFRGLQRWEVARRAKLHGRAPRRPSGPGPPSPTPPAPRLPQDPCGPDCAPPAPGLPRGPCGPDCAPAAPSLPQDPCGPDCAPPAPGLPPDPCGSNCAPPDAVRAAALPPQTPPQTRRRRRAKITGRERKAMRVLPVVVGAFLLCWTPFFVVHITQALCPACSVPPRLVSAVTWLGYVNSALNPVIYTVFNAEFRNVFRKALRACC
In words: Binding affinity to human cloned dopamine D4.4 expressed in CHO cells. It counts as cell-based.

Another test concerns the target D(1A) dopamine receptor (Sus scrofa, UniProt P50130). The test can be described thus: Binding affinity to pig dopamine D1 receptor. The method, boiled down: as §2
For test [7], the target named is T4, D(4) dopamine receptor (Homo sapiens) (UniProt P21917).
T4 sequence (whole entry): T3 sequence (P21917 whole entry)
In words: Displacement of [3H]spiperone from human cloned dopamine D4.4 expressed in CHO cells. The test is classed as cell-based. The method, boiled down: as §1

In test [8] the target is T2, D(2) dopamine receptor. The test can be described thus: Displacement of [3H]spiperone from human cloned dopamine D2-short expressed in CHO cells. The test is classed as cell-based. Set-up: concentration or dose not given beside the values. The method, boiled down: as §1
Test [9] has as its target T2, D(2) dopamine receptor. The test can be described thus: Displacement of [3H]spiperone from human cloned dopamine D2-long expressed in CHO cells. It counts as cell-based. Summed up: as §1

Chain of D(1A) dopamine receptor (P50130 whole entry): as the sequence (P50130 whole entry) above

As for `O=C(NCCCCN1CCN(c2ccccc2Cl)CC1)c1cn(-c2ccc([N+](=O)[O-])cc2)nn1`, the Activity on D(3) dopamine receptor [1] and in the test filed under Sus scrofa was 61% each time. In test [2], the result was inactive.
`COc1ccccc1N1CCN(CCNC(=O)c2cn(-c3ccc([N+](=O)[O-])cc3)nn2)CC1`: the inhibition constant (Ki) (in general, a dissociation constant, usually derived from enzyme kinetics or from competition with a known ligand) in test [3] stood at 6.5 nM; at D(3) dopamine receptor [4], 4.9 nM; on D(2) dopamine receptor [5] it was 470 nM; at D(2) dopamine receptor [6] it was 750 nM; at D(4) dopamine receptor, 140 nM; at D(1A) dopamine receptor, 4100 nM. Also, the result in test [2] was inactive. In the test filed under Sus scrofa, this compound displayed an Activity of 80%.
Take `O=C(CCCc1cn(-c2ccc([N+](=O)[O-])cc2)nn1)NCCN1CCN(c2cccc(Cl)c2Cl)CC1`: the Activity on D(3) dopamine receptor [1] amounted to 39%; in test [7], 37%. The outcome in test [2] was inactive.
As for `COc1ccc(-n2cc(CCCC(=O)NCCCCN3CCN(c4ccccc4OC)CC3)nn2)cc1`, the Activity amounted to 46% at D(3) dopamine receptor [1], 72% in the test filed under Sus scrofa and 33% on D(2) dopamine receptor [8]. In test [2], the outcome was inactive.
Take `O=C(CCCc1cn(-c2ccc([N+](=O)[O-])cc2)nn1)NCCCCN1CCN(c2cccc(Cl)c2Cl)CC1`: the Ki in test [3] came to 28 nM; at D(3) dopamine receptor [4] it was 5.7 nM; at D(2) dopamine receptor [5], 47 nM; at D(2) dopamine receptor [6] it was 83 nM; at D(4) dopamine receptor, 240 nM; on D(1A) dopamine receptor, 2200 nM. Also, the Activity was found to be 76% at D(3) dopamine receptor [1] and 43% at D(2) dopamine receptor [8]. Besides, the result in test [2] was inactive.
`COc1ccccc1N1CCN(CCCCNC(=O)CCCc2cn(-c3ccc([N+](=O)[O-])cc3)nn2)CC1`: the Activity on D(3) dopamine receptor [1] worked out at 51%; at D(2) dopamine receptor [9], 39%; in the test listed under Sus scrofa, 83%; at D(2) dopamine receptor [8], 52%. In addition, in [2], the outcome was inactive.
Turning to `COc1ccc(-n2cc(C(=O)NCCCCN3CCN(c4cccc(Cl)c4Cl)CC3)nn2)cc1`, the inhibition constant Ki amounted to 46 nM in [3]; 4.9 nM at D(3) dopamine receptor [4]; 68 nM on D(2) dopamine receptor [5]; 44 nM on D(2) dopamine receptor [6]; 320 nM at D(4) dopamine receptor; 1700 nM at D(1A) dopamine receptor. The compound also came in with an Activity on D(3) dopamine receptor [1] of 76%. The result in test [2] was inactive.
With `O=C(CCCc1cn(-c2ccc([N+](=O)[O-])cc2)nn1)NCCCCN1CCN(c2ccccc2Cl)CC1`, the Activity on D(3) dopamine receptor [1] is 51%; in the test filed under Sus scrofa, 64%. The outcome in [2] was inactive.
For `COc1ccc(-n2cc(C(=O)NCCCCN3CCN(c4ccccc4OC)CC3)nn2)cc1`, in that order: 57%, 64% and “inactive”.
Regarding `COc1ccc(-n2cc(C(=O)NCCCCN3CCN(c4ccccc4Cl)CC3)nn2)cc1`, the Activity came to 58% at D(3) dopamine receptor [1] and 55% in the test filed under Sus scrofa. The outcome in test [2] was inactive.
On to `COc1ccc(-n2cc(CCCC(=O)NCCN3CCN(c4ccccc4OC)CC3)nn2)cc1`, for which, in test [2], the outcome was inactive. Also, the Activity in the test filed under Sus scrofa was determined as 56%.
Turning to `COc1ccc(-n2cc(CCCC(=O)NCCCCN3CCN(c4cccc(Cl)c4Cl)CC3)nn2)cc1`, the inhibition constant Ki in test [3] worked out at 42 nM; at D(3) dopamine receptor [4] it was 9.3 nM; at D(2) dopamine receptor [5], 42 nM; on D(2) dopamine receptor [6], 120 nM; on D(4) dopamine receptor, 200 nM; on D(1A) dopamine receptor, 1800 nM. The Activity on D(3) dopamine receptor [1] worked out at 71%; at D(2) dopamine receptor [8], 43%. Further, the result in test [2] was inactive.
For the compound `COc1ccc(-n2cc(CCCC(=O)NCCCCN3CCN(c4ccccc4Cl)CC3)nn2)cc1`, the Activity is 38% on D(3) dopamine receptor [1] and 58% in the test filed under Sus scrofa. Besides, the result in [2] was inactive.
For the compound `COc1ccccc1N1CCN(CCNC(=O)CCCc2cn(-c3ccc([N+](=O)[O-])cc3)nn2)CC1`, in test [2], the outcome was inactive. The same compound displayed an Activity in the test listed under Sus scrofa of 43%.
For the compound `O=C(NCCCCN1CCN(c2cccc(Cl)c2Cl)CC1)c1cn(-c2ccc([N+](=O)[O-])cc2)nn1`, the inhibitory constant (Ki) amounted to 17 nM in [3]; 1 nM at D(3) dopamine receptor [4]; 53 nM on D(2) dopamine receptor [5]; 49 nM on D(2) dopamine receptor [6]; 280 nM on D(4) dopamine receptor; 810 nM at D(1A) dopamine receptor. Besides, the Activity worked out at 95% on D(3) dopamine receptor [1], 33% at D(2) dopamine receptor [9], 48% in the test filed under Sus scrofa and 53% on D(2) dopamine receptor [8]. Moreover, the outcome in [2] was inactive.
For the compound `COc1ccc(-n2cc(CCCC(=O)NCCN3CCN(c4cccc(Cl)c4Cl)CC3)nn2)cc1`, the Activity at D(3) dopamine receptor [1] turned out to be 42%; in test [7], 41%. In test [2], the result was inactive.
`COc1ccccc1N1CCN(CCCCNC(=O)c2cn(-c3ccc([N+](=O)[O-])cc3)nn2)CC1`: the Activity on D(3) dopamine receptor [1] is 58%; in the test listed under Sus scrofa, 73%; at D(2) dopamine receptor [8], 38%. In addition, the outcome in [2] was inactive.
Consider `COc1ccc(-n2cc(C(=O)NCCN3CCN(c4cccc(Cl)c4Cl)CC3)nn2)cc1`, for which the Activity was 40% at D(3) dopamine receptor [1] and 39% in the test filed under Sus scrofa. In test [2], the outcome was inactive.
For `COc1ccc(-n2cc(C(=O)NCCN3CCN(c4ccccc4OC)CC3)nn2)cc1`, the outcome in test [2] was inactive. The compound also had an Activity in the test listed under Sus scrofa of 56%.
Regarding `O=C(NCCN1CCN(c2cccc(Cl)c2Cl)CC1)c1cn(-c2ccc([N+](=O)[O-])cc2)nn1`, the Activity on D(3) dopamine receptor [1] came out at 52%; in the test filed under Sus scrofa it was 47%. Moreover, the result in test [2] was inactive.
